Reference: ChEMBL document CHEMBL3232932, “UPLC-MS-ELSD-PDA as a powerful dereplication tool to facilitate compound identification from small-molecule natural product libraries” (J Nat Prod, 2014)

Tests used:
[1] = Antiproliferative activity against mouse ependymoma cells harboring EPHB2 after 96 hrs by Cell-Titer Glo assay; type: functional, cell-based
Procedure, shortened: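 Cells seeded in neurobasal medium in 384-well plates. Compounds were pin-transferred 24 h later, and DMSO and cycloheximide controls were included on each plate. Dose-response was run as a dilution series in triplicate. After 96 h incubation, cell number was read by CellTiter-Glo luminescence. Data were log10-transformed and percent inhibition calculated, and EC50 was derived.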

[2] = Retention time of the compound by ELSD chromatography; type: physicochemical
Procedure, shortened: (§1)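 Waters Acquity UPLC with ELSD, PDA and single-quadrupole ESI-MS (positive and negative modes). Fractions from automated fractionation of plant extracts were run on a BEH C18 column (2.1 × 50 mm, 1.7 μm) at 1.0 mL/min. Mobile phase was H2O with 0.1% HCOOH against CH3CN or MeOH, with a 3.0 min total run. The gradient differed by run.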

[3] = Retention time of the compound by PDA chromatography; type: physicochemical; procedure, shortened: as §1

| SMILES | Retention_time [2] | Retention_time [3] | EC50 [1] |
| --- | --- | --- | --- |
| COc1cc([C@@H]2c3cc4c(cc3C[C@H]3COC(=O)[C@@H]32)OCO4)cc(OC)c1OC [DESOXYPODOPHYLLOTOXIN] | 1.18 min | 1.15 min | 1.93 nM |
| COc1ccc([C@@H]2CC(=O)c3c(O)cc(O)cc3O2)cc1O [HESPERETIN] | 0.91 min | 0.87 min | – |
| COc1cc(C[C@H]2C(=O)OC[C@@H]2Cc2ccc3c(c2)OCO3)cc(OC)c1OC | 1.2 min | – | – |
| COc1cc([C@@H]2CC(=O)c3c(O)cc(O)cc3O2)ccc1O [HOMOERIODICTYOL] | 0.89 min | 0.85 min | – |

The next lines start with results.

| Retention_time [2] | Retention_time [3] | SMILES | EC50 [1] |
| --- | --- | --- | --- |
| 1.02 min | 0.98 min | COc1cc(O)c2c(c1)OC(c1ccc(O)c(O)c1)CC2=O (centres undefined) | – |
| 0.92 min | – | C=C1CC[C@@H]2[C@](C)(CCC[C@]2(C)C(=O)O)[C@H]1CCC(C)(O)C(O)CO (mixture of isomers) | > 100 µg/mL |
| 0.9 min | 0.92 min | CC1=c2cc3c(cc2C(=O)OC1(C)C)=C(C)C(C)(C)OC3=O | – |
